Assay results from ChEMBL document CHEMBL2434878, “Synthesis and antimycobacterial activity of analogues of the bioactive natural products sampangine and cleistopholine” (Eur J Med Chem, 2013).

How the values were obtained:
[1] = system: Mycobacterium tuberculosis; assay: Antimicrobial activity against multidrug-resistant Mycobacterium tuberculosis LAM-1 at 5 uM by Bactec 460 TB method relative to control; type: functional; details: read-out: GI
Outline: (§1)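 MDR clinical isolate LAM-1 was precultured in a BACTEC vial to growth index 300, then inoculated into a fresh vial with compound (dilutions made at 40-fold final in 7H9-10% OADC). 14CO2 release from 14C-palmitic acid was read daily.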

[2] = system: Mycobacterium tuberculosis; assay: Antimicrobial activity against multidrug-resistant Mycobacterium tuberculosis LAM-1 at 1 uM by Bactec 460 TB method relative to control; type: functional; details: read-out: GI; outline: as §1

Row | SMILES | inhibition of growth at 5 µM [1] | inhibition of growth at 1 µM [2]
1 | COc1ccc(-c2cc(O)c3c(c2)C(=O)c2ccccc2C3=O)cc1 | 99% | 90%
2 | COc1ccc(-c2cc3c4c(nccc4n2)-c2ccccc2C3=O)cc1 | 99% | 90%
3 | COc1ccc(-c2cc3c(c(/C=C/N(C)C)n2)C(=O)c2ccccc2C3=O)cc1 | 99% | 90%
